CXCR6 block – CXCR6 (human) receptor inhibition. 360,000 compounds, 0.36% hits. AID 602244. O00574. inhibition, % at 20 µM. CHO-K1 PathHunter CXCR6 beta-arrestin, luminescence; in the data active = inhibition above about 34%, passing the limit was not always enough;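 note: antagonist mode with CXCL16 agonist at 10 nM final; 0% = 10 nM CXCL16 with DMSO and 100% = unstimulated wells without agonist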
EBI2 block – EBI2 (human) antagonism; P32249; EBI2 beta-arrestin recruitment, luminescence, 7a,25-OHC stimulated; inhibition, % at 5 µM; 360,000 compounds, 0.81% hits; AID 651636; in the data active = inhibition above about 38%;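 note: enzyme fragment complementation signal reports receptor beta-arrestin coupling in cells; 0% = agonist plus DMSO wells and 100% = wells without agonist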
m5-HT2A agonist – agonists of mouse serotonin 5-HT2A receptor (HTR2A); activation, % at 7.6 µM; 360,000 compounds, 0.66% hits; CHO-K1 mHTR2A beta-arrestin complementation, luminescence; percent of 30 µM serotonin response;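 active = activation above a run cutoff, the mean activation of all tested compounds plus 3 SD, cut at about 14% in these data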;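 note: 0% = plate median of compound wells and 100% = 30 µM serotonin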
Target sequence (P35363 whole entry, looked up): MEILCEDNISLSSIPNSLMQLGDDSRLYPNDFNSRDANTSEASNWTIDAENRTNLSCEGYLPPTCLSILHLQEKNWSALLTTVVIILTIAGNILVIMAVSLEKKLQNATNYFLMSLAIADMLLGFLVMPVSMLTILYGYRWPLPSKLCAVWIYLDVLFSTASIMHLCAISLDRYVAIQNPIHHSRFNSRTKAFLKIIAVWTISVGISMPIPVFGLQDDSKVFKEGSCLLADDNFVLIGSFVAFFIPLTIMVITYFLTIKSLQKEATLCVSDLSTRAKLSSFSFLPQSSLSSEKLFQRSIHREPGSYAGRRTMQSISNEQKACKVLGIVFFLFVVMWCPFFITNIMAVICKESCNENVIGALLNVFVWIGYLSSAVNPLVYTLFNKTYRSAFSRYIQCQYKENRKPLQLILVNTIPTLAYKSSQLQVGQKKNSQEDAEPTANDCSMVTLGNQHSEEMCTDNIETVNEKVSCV
CCR6 antag – CCR6 (human) receptor antagonism. inhibition, % at 20 µM. CHO-K1 CCR6 PathHunter beta-arrestin, luminescence, CCL20-stimulated. 340,000 compounds, 0.49% hits. AID 493098;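 active = compounds whose inhibition of the agonist-driven luminescence signal at 20 µM reaches about 50%, limit read from the data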;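 note: cells stimulated with CCL20 at 14 nM final; plate controls were DMSO with CCL20 for no effect and DMSO without agonist for full effect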
APJ antag – APJ receptor antagonism; P35414; CHO-K1 APJ beta-arrestin complementation, luminescence; inhibition, % at 20 µM; 330,000 compounds, 0.32% hits; AID 2521;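 active = inhibition above about 40% at 20 µM, limit read from the data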;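 note: cells challenged with 10 nM apelin-13 agonist together with compound; plate controls were apelin-13 plus DMSO wells for no effect and DMSO wells lacking apelin-13 for full effect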
APJ ag – agonists of human APJ apelin receptor; AID 2520; activation, % at 20 µM; CHO-K1 APJ PathHunter beta-arrestin, luminescence; 0% DMSO wells, 100% apelin; 330,000 compounds, 0.11% hits;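 active = activation more than six SD over the plate average, tested at 20 µM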;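 note: 0% = DMSO alone and 100% = apelin-13 at 10 nM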
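Incubation: overnight seeding, 90 min compound at 25 °C, 1 h detection; test system: PathHunter CHO-K1 APJ (AGTRL-1) beta-arrestin reporter cells; amount: 1000 cells/well; doses: one dose, 20 µM compound, 1% DMSO; measured by: beta-gal luminescence; measure: agonist-driven arrestin binding to APJ; benchmarks: negative DMSO alone, positive Apelin-13 at 10 nM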
EBI2 conf – confirmation of human EBI2 receptor antagonists. shares compounds with EBI2 block. EBI2 beta-arrestin luminescence, 7a,25-OHC antagonism. inhibition, % at 5 µM. 2,400 compounds, 29% hits. AID 651997;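 active = inhibition of at least 50%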
EBI2 agonist – counter-screen for EBI2 antagonists: EBI2 agonist activity. shares compounds with EBI2 block. EBI2-expressing cells, agonist mode, luminescence, 60 min; 0% vehicle, 100% 7α,25-dihydroxycholesterol control. activation, % at 5 µM. 2,400 tested, under 10 active. AID 652000;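 active = activation of at least 50%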
bGal cs – counter-screen for EBI2 antagonists: E. coli beta-galactosidase inhibition; shares compounds with EBI2 block; purified beta-galactosidase, luminescent Galacton Star, 15 min; inhibition, % at 5 µM; 2,400 compounds, 1% hits; AID 652176;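 active = replicate-average signal at least 3 plate SD below neutral wells, shown as high inhibition, flagging enzyme-inhibiting false positives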;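 note: 0% = DMSO wells with enzyme and 100% = wells lacking enzyme; higher means stronger loss of beta-gal luminescence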
The depositor's hits bear a star; nt = no result given. Most compounds without a hit are left out; they make up all but 2.1% or so of the library.

SMILES | CXCR6 block | EBI2 block | m5-HT2A agonist | CCR6 antag | APJ antag | APJ ag | EBI2 conf | EBI2 agonist | bGal cs
O=C(c1ccco1)N1CCN(CC(O)COc2ccc(Br)cc2)CC1 (centres undefined) | 0 | 51* | -6 | 2 | 9 | -3 | 3 | -2 | -6
O=C(/C=C/c1ccc(F)cc1)NNC(=O)CCN1CCN(Cc2ccccc2)CC1 | 3 | 42* | -4 | -1 | 23 | -3 | 5 | 0 | 5
CCOc1ccc(N2CC(C(=O)Nc3ccc(S(=O)(=O)N4CCCC4)cc3)CC2=O)cc1 (centres undefined) | 5 | 53* | -6 | 1 | 1 | 2 | 44 | 1 | 2
Cc1ccc(C(=O)N2CCN(C)CC2)cc1S(=O)(=O)N1CCCCCC1 | 2 | 2 | 1 | 1 | -10 | 7 | nt | nt | nt
COc1ccc(CC(=O)Nc2cccc(S(=O)(=O)N3CCCC3)c2)cc1OC | -8 | -8 | -1 | 6 | -10 | -1 | nt | nt | nt
O=C(COC(=O)c1ccccn1)NCc1ccccc1 | 2 | -13 | 9 | 8 | 1 | -2 | nt | nt | nt
O=C(CN1CCN(S(=O)(=O)c2ccc(Br)cc2)CC1)N/N=C/c1ccc(Br)s1 | -4 | 65* | 12 | 9 | -3 | 0 | 44 | -1 | -10
CCC(C)N=Cc1c(Nc2ccccc2)nc2c(C)cccn2c1=O (centres undefined) | 7 | 9 | -2 | 2 | 4 | -8 | nt | nt | nt
COc1ccccc1C1CCN(C(=O)c2ccccc2)CC1 | -1 | -29 | -1 | 11 | 17 | 1 | nt | nt | nt
COc1ccccc1N1CCN(C(=O)c2cc(-c3ccc(F)cc3)on2)CC1 | 7 | 57* | -4 | 3 | 3 | -1 | 48 | -1 | 6
Clc1ccc(CN(CC2CCCO2)C(c2cccs2)c2nnnn2C2CCCC2)cc1 (centres undefined) | 10 | 49* | -1 | 32 | 15 | -1 | 4 | -1 | -13
O=C(NCc1ccccc1)C1CCCN(S(=O)(=O)c2ccc(-n3cnnn3)cc2)C1 (centres undefined) | -9 | 0 | 9 | -8 | 4 | -2 | nt | nt | nt
CN(C)c1ccc(-c2noc(C3CCN(C(=O)Nc4ccc(Cl)cc4)CC3)n2)cc1 | 9 | 82* | 6 | 0 | -5 | -4 | 57* | 0 | 4
COc1ccc(C(=O)NCc2nnc(SCC(=O)Nc3ccccc3OC)o2)cc1 | 4 | -1 | 4 | 10 | 21 | 3 | nt | nt | nt
Cc1ccc(C)c(OCCC(=O)N2CCN(S(=O)(=O)c3cc(C)ccc3C)CC2)c1 | 3 | 66* | -3 | 5 | 11 | -1 | 44 | 5 | 8
CC(C)NC(=O)C(=O)NC1CCCCCC1 | 6 | -2 | -1 | 23 | 2 | -2 | nt | nt | nt
CCOc1ccc(NC(=S)N2CCC(C(O)(c3ccccc3)c3ccccc3)CC2)cc1 | 2 | 44* | -3 | 9 | -14 | 2 | 2 | -1 | -8
COc1ccc(OC)c(NC(=S)N(CCc2c(C)[nH]c3ccccc23)Cc2cccs2)c1 | 5 | 20 | 13 | 12 | -7 | -2 | nt | nt | nt
Cc1ccc(CS(=O)Cc2ccc(C(=O)NCc3ccccc3Br)o2)cc1 (centres undefined) | -5 | 8 | -2 | 11 | 8 | -5 | nt | nt | nt
N#Cc1ccc(C(=O)Nc2cc(S(=O)(=O)Nc3ccc(Cl)cc3)ccc2N2CCCCC2)cc1 | -5 | 52* | 0 | 13 | -15 | -1 | 33 | 1 | 3
COc1ccc(-c2cc(C(=O)N3CCN(S(=O)(=O)c4ccccc4)CC3)[nH]n2)cc1 | -4 | 48* | 3 | 0 | 3 | 0 | 27 | 0 | 9
CCCCNc1c(-c2ccc(OC)c(SC3CCCCC3)c2)nc2ccc(Cl)cn12 | -10 | 23 | 2 | -2 | -9 | 1 | nt | nt | nt
O=C(c1ccc(Br)cc1)N1CCC(C(=O)N2CCN(c3ccccc3)CC2)CC1 | -8 | 79* | -3 | 25 | 10 | -2 | 39 | 0 | -11
CCOC(=O)C1=C(C)NC(C)=C(C(=O)OCC)C1C(=O)OCC(=O)N1CCc2ccccc21 | -1 | 8 | 6 | 9 | 14 | -5 | nt | nt | nt
COc1cc(/C=N/NC(N)=S)cc(Br)c1OCc1ccccc1F | 0 | 34 | 0 | 31 | -1 | -3 | nt | nt | nt
SMILES | CXCR6 block | EBI2 block | m5-HT2A agonist | CCR6 antag | APJ antag | APJ ag | EBI2 conf | EBI2 agonist | bGal cs
CCSc1ccccc1C(=O)N1CCN(c2ccc([N+](=O)[O-])cc2)CC1 | 2 | 11 | -1 | 16 | 20 | -2 | nt | nt | nt
COc1ccc(CN=Nc2cc(C)nc(NS(=O)(=O)c3ccccc3Cl)n2)cc1 | nt | nt | nt | nt | -1 | 1 | nt | nt | nt
CCOc1ccc(CNc2ccc(S(N)(=O)=O)cc2)cc1 | -13 | -7 | 4 | 15 | -12 | 0 | nt | nt | nt
COc1ccccc1-c1cc(C(=O)N2CCN(S(=O)(=O)c3ccc(C)cc3)CC2)[nH]n1 | 1 | 62* | 1 | 7 | -13 | 1 | 41 | 3 | -20
COC(=O)C1=C(C)OC(N)=C(C#N)C1c1cc2cccc(C)c2nc1Cl (centres undefined) | nt | nt | nt | nt | 12 | 6 | nt | nt | nt
CCN(CC)S(=O)(=O)c1cccc(-c2nnc(C(=O)c3ccc(C(F)(F)F)cc3)o2)c1 | 2 | 2 | -2 | 3 | -13 | 3 | nt | nt | nt
Cc1cccc(Oc2nc3ccccn3c(=O)c2/C=C(\C#N)C(=O)NC2CCS(=O)(=O)C2)c1 (centres undefined) | 5 | 45* | 5 | -1 | -6 | -1 | 53* | 0 | -18
CCOC(=O)C1=CCN(S(=O)(=O)c2ccccc2C)C1c1cccc(Br)c1 (centres undefined) | 17 | 67* | -5 | nt | nt | nt | 25 | -1 | -13
CCCc1nc(SCC(=O)NNC(=O)C2CCCCC2)c2ccccc2n1 | -2 | -6 | -2 | -10 | 7 | -2 | nt | nt | nt
O=C(NCC(=O)N(c1cccnc1)C(C(=O)NC1CCCC1)c1ccccc1)c1ccco1 (centres undefined) | 2 | -4 | 0 | 4 | 3 | -1 | nt | nt | nt
CCCc1cc(C(=O)N2CCCN(C)CC2)cs1 | 1 | 1 | 0 | -11 | 4 | -9 | nt | nt | nt
Fc1ccc(N2CCN(Cc3c[nH]c4ccccc34)CC2)cc1 | nt | nt | nt | nt | 2 | 2 | nt | nt | nt
CSc1nc(=O)[nH]nc1Sc1ccccc1 | -8 | -14 | -2 | nt | nt | nt | nt | nt | nt
COc1ccc([C@H]2CC(=O)C=C(C#CC(C)(C)C)C2)cc1 | -18 | 66* | 4 | 14 | -12 | 1 | 67* | 0 | -11
N#C/C(=C\c1ccc(O)c(O)c1)C(=O)N1CCCC1 | 20 | 8 | -6 | 19 | 22 | -1 | nt | nt | nt
